Compound activity (PubChem BioAssay)
An excerpt weighted towards active compounds, which were near 6.1% of everything screened.
Measles CPE: protection of cells from measles virus; protection (pct of control), % at 4 µM; actives 1.5% (n = 140,000); Measles virus-infected cells, CPE protection, absorbance; in the data active means protection mostly above about 24%, no sharp cut-off; inactive means mostly below about 26%
WT yeast gro inh: growth inhibition of WT yeast, mitochondrial fusion screen. actives 2.1% (n = 190,000). mitochondrial fusion phenotypic screen, WT strain. inhibition, % at 10 µM; in the data active means inhibition above about 58%; tested in S. cerevisiae
hDAT+cocaine: human DAT dopamine uptake with cocaine, either direction; LLC-PK1 hDAT cells, [14C]-dopamine uptake with cocaine IC80; actives deviate in either direction; B-score at 10 µM; Q01959; AID 449768; actives 1.3% (n = 110,000);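 active means Z score or B-score, a plate-position-corrected score, falls beyond the plate's 99.7% confidence bounds, in either direction; inactive means both scores lie inside the 99.7% bounds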;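 further: scored against the spread of the other compound wells on the same plate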
Target sequence (Q01959 whole entry, looked up): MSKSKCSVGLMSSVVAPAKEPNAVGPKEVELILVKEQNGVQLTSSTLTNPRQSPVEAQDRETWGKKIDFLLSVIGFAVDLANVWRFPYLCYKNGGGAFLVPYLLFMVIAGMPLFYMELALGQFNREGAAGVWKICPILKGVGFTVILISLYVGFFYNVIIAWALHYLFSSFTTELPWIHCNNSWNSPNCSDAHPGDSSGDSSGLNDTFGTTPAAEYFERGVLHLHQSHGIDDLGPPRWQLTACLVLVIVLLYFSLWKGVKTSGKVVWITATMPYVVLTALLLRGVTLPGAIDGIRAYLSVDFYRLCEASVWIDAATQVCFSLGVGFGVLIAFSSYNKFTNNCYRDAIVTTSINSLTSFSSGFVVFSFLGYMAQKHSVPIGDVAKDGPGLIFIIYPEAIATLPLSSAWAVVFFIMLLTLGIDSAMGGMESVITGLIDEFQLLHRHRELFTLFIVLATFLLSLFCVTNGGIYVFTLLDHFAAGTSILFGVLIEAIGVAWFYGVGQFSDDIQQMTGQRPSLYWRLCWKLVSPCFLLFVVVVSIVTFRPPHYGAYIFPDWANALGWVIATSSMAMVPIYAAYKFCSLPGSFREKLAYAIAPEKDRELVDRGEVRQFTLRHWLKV
Yeast life ext: extends the lifespan of yeast. S. cerevisiae growth with nicotinamide, OD615; deaD strain in restrictive glucose medium. inhibition of the nicotinamide effect, % at 10 µM. actives 0.68% (n = 130,000). AID 775;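 active means inhibition above a set limit, placed 3 SD over the median of all compounds, cut at about 26% in these data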;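 further: 0% = nicotinamide-treated wells and 100% = cells grown without nicotinamide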
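System: Modified budding yeast, DeaD strain | Buffer or medium: Restrictive glucose medium | Also added: 1.5 mM nicotinamide | Doses: 10 µM single point, 0.25% DMSO | Schedule: 48 h compound exposure at 30 °C, humidified | Detection: Absorbance at 615 nm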
BB579 growth dn: reduces growth of yeast BB579 in restrictive medium | actives 0.51% (n = 140,000) | inhibition, % at 10 µM | S. cerevisiae BB579 growth, OD615, 48 h;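 active means inhibition above a set limit, 3 SD over the mean compound inhibition, cut at about 44% in these data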
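Test system: DeaD yeast strain BB579 / Buffer or medium: restrictive glucose-based CSMM-D medium / Doses: single 10 µM dose / Schedule: 4 h cell preincubation, 48 h compound exposure, 30 °C humidified / Technique: culture absorbance at 615 nm / Controls: amphotericin B positive control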
RAM network inh: yeast RAM network inhibition; actives 1.8% (n = 190,000); S. cerevisiae dse1pr::URA3 reporter, 5-FOA growth OD615, 2 d; analog-sensitive cbk1-as2 kinase mutant strain; inhibition, % at 50 µM;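 active means inhibition above a set limit, 3 SD over mean compound inhibition, cut at about 8.4% in these data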;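 further: 0% = DMSO-only wells with no growth and 100% = 10 µM 1-NA-PP1 full growth; inhibition rescues growth on 5-FOA so higher OD means more RAM inhibition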
RAM 5-FOA: restores 5-FOA growth of efflux-deficient yeast; S. cerevisiae efflux-deficient reporter strain, 5-FOA growth OD615, 2 days; 1,200 tested, under 10 active; max inhibition, %; shares compounds with RAM network inh; call rule not given here;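 further: plate controls were vehicle for no effect and reference inhibitor for full effect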
* marks the source's active call; other numbers are inactive results; · = no result given.

SMILES	Measles CPE	WT yeast gro inh	hDAT+cocaine	Yeast life ext	BB579 growth dn	RAM network inh	RAM 5-FOA
CC1CCN(c2nc3c(c(=O)[nH]c(=O)n3C)n2CC(C)CSc2nnnn2-c2ccccc2)CC1 (stereo not given)	7	28	·	2	-69	3	·
c1ccc(CCC2CCCCN2Cc2nc(C3CC3)no2)cc1 (stereo not given)	·	6	·	·	·	1	·
O=C(/C=C/c1ccc(Cl)cc1Cl)Nc1ccncc1	8	40	·	-5	-19	1	·
CCN(CC)CC(C)OC(=O)c1ccccc1Cl (stereo not given)	·	2	·	·	·	3	·
Cc1ccc2c(c1)c1c3n2CCN=C3CCC1	25	0	-0.13	-4	-31	2	·
Cc1nn(CCc2nn[nH]n2)c2nc(-c3ccc(C4CCCCC4)cc3)cc(C(F)(F)F)c12	·	98*	·	·	·	15*	8
COC(=O)C1=C(C)N(CCCCCC(=O)O)C(=O)NC1c1ccccc1 (stereo not given)	·	·	-0.45	·	·	·	·
COc1ccc(C2=NN(C(C#N)c3ccc(OC)cc3)C(c3ccccc3)C2)cc1 (stereo not given)	9	0	·	0	-18	14*	2
COc1ccnc(Oc2ccc(F)cc2)c1C(=O)N/C=N/OCc1cccc(F)c1	·	34	·	·	·	2	·
Cc1cccc(NC(=O)CSc2nc3[nH]ncc3c(=O)[nH]2)c1C	21	-9	·	2	-29	11*	·
Cc1ccc(CC(=O)Nc2ccc(F)c([N+](=O)[O-])c2)cc1C	·	13	·	·	·	2	·
CCOC(=O)c1c(C)oc2ccc(OC(=O)COc3c(F)c(F)c(F)c(F)c3F)cc12	13	7	·	1	-9	6	·
Cc1ccc(-c2ccc3c(c2)S(=O)(=O)c2ccccc2C3=O)cc1	·	·	0.4	·	·	·	·
O=C(Nc1ccc2oc(-c3ccncc3)nc2c1)c1c(F)c(F)c(F)c(F)c1F	18	25	0.17	1	-83	6	·
COc1ccc(-n2c(N)c(C(=O)NCc3ccco3)sc2=S)cc1	4	40	-0.99	-16	-41	4	·
COc1ccc(C(=O)SC2=NCCS2)cc1	9	-14	0.15	·	-39	-1	·
CC(C)(C)NC(=O)c1ccc(NC(=O)CSc2ccccc2)cc1	·	-1	·	·	·	22*	2
CC(=O)c1ccc(NC(=O)C(C)N2CCN(C/C=C/c3ccccc3)CC2)cc1 (stereo not given)	·	-19	·	·	·	0	·
COCCN1Cc2cccc(C(=O)Nc3ccc(S(=O)(=O)N4CCOCC4)cc3)c2C1=O	·	6	·	·	·	7	·
CCCCn1c(=O)[nH]c(=O)c2c(C(=O)OCC)cc(-c3ccc(OC(F)F)cc3)nc21	·	9	·	·	·	3	·
CCOC(=O)c1cnc(-c2ccccc2)nc1Oc1ccc(Cl)cc1	2	-5	0.52	36	-49	14*	1
COc1ccc(CC(=O)Nc2cccc(S(=O)(=O)N3CCCCCC3)c2)cc1OC	17	-19	·	2	-31	12*	3
COc1ccccc1NC(=O)Cn1cc(C(=O)c2ccco2)c2ccccc21	·	-2	·	·	·	1	·
COC(=O)c1cc(=O)n(CCc2ccccc2)c(=Nc2ccc(F)cc2)s1	28	7	-1.8	-4	-34	12*	5
CCOC(=O)CN1CCc2c(C)nc3c(-c4ccc(OC)c(OC)c4)cnn3c21	12	-22	-0.014	-11	-16	-1	·
SMILES	Measles CPE	WT yeast gro inh	hDAT+cocaine	Yeast life ext	BB579 growth dn	RAM network inh	RAM 5-FOA
CO/N=C/C(=N\Nc1ccc(OC)cc1)C(=O)c1ccc(OC)cc1	6	-5	0.49	-5	-38	12*	2
Cc1nc(NCc2cccnc2)c2c3c(sc2n1)CCCC3	·	-7	·	·	·	1	·
C=C(C)C1CC=C(C)/C(=N\NC(=S)Nc2ccc(C)cc2)C1 (stereo not given)	5	61*	·	2	4	17*	2
CCN(CC)S(=O)(=O)c1ccc(N2CCOCC2)c(NC(=O)CCC2CCCCC2)c1	9	-11	·	3	-30	14*	2
COc1ccccc1NC(=O)c1ccc(NC(=O)COC(=O)CCC2CCCC2)cc1	·	34	·	-3	-32	14*	3
CCCOC(=O)c1ccc(NC(=O)c2c(Cl)ccc(Cl)c2OC)cc1	20	46	·	-2	-61	12*	2
CSc1nc2ccccc2cc1/C=C(\C#N)c1cccc(C)c1	2	56	-0.39	-10	-19	13*	5
S=C(NCC1CCCCC1)Nc1ccc(Oc2ccccc2)cc1	13	77*	·	-1	49*	15*	2
Cc1cc(C)nc(N/N=C/c2cccc(Cl)c2)n1	·	10	·	·	·	1	·
O=C(COC(=O)c1ccccc1Nc1ccc(SC(F)F)cc1)NC1CC1	4	48	·	-1	-2	12*	2
NNC(=O)[C@@H]1C[C@@H]1c1ccccc1	7	10	·	-2	-14	1	·
CCOC(=O)C1=C(CC)Nc2ccccc2N=C1NC(=O)c1cc(S(=O)(=O)N(C)C)ccc1Cl	3	-2	0.015	-5	-17	13*	4
CCOC(=O)/C(=N/Nc1ccccc1)c1csc(Nc2ccccc2)n1	4	7	-0.084	-21	-34	16*	4
CSc1ccc(/C=C/C(=O)c2ccc(NC(=O)Cc3ccccc3)cc2)cc1	18	2	0.68	-20	-70	14*	6
O=C(O)CCCN1C(=O)/C(=C/c2cn(-c3ccccc3)nc2-c2cccs2)SC1=S	·	7	·	·	·	12*	3
CC1CN(C(=O)C2(C)CC2(Br)Br)CC(C)O1 (stereo not given)	27	0	·	6	-14	1	·
C=CCOc1cccc(/C=C2\C(=O)N(Cc3ccc(C)cc3)C(C)=C2C(=O)OC)c1	12	11	·	7	-20	18*	4
O=C(NCCCN1CCCC1=O)c1ccc(Cl)c(Cl)c1	·	-7	·	·	·	1	·
Cc1ccc(S(=O)(=O)N2CCC(=O)N(C(COCc3ccccc3)Cc3ccccc3)CC2)cc1 (stereo not given)	12	49	0.86	11	-42	5	·
Cc1ccsc1/C=C1\Oc2cc(OCC(=O)c3ccccc3)ccc2C1=O	4	1	·	1	-26	3	·
Nc1ccc(CSc2ccc(Cl)cc2)cc1	·	33	·	·	·	2	·
O=C(O)c1ccccc1-c1ccccc1C(=O)NCc1ccco1	18	-3	0.071	-15	-30	2	·
CCCC[C@@H]1C[C@H]1[C@@H](NC(=O)c1ccccc1)c1ccccc1C(F)(F)F	3	33	-0.77	2	-37	22*	3
OCCNc1nc(SCc2ccccc2)nc2sc3c(c12)CCC3	20	78*	·	-28	-41	11*	3
CCOC(=O)C1(CCc2ccccc2)CCN(C(=O)CCn2cncn2)CC1	·	1	·	·	·	2	·
CCCCN1C(=O)/C(=C/C=C2/CC(C)(C)CN2C)SC1=S	6	-10	·	-1	-47	12*	2
Cc1cc2sc3ccccc3c(=O)c2c(C)c1O	·	3	·	·	·	1	·
